In article PMC5115981 (Cancer chemotherapy and pharmacology, 2016):
Where “and” joins values, the source holds several entries; their conditions need not be identical. Identical values can stand only once.

How the values were obtained:
[1] = Mouse liver microsome incubation for glucuronide metabolism; assay type: in vitro ADME; conditions: mouse liver microsomes 0.25 mg/mL, alamethicin, UDPGA
Procedure, shortened: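 Glucuronidation incubation used microsomes from female heterozygous Foxn1nu/Foxn1+ mouse liver. Mix: 0.1 M phosphate (pH 7.4), 0.25 mg/mL microsomal protein, 25 µg/mL alamethicin, 50 mM Tris-HCl, 10 mM MgCl2 and 1,000 ng/mL drug. A mix without UDPGA served as negative control. Samples were analysed twice: SRM monitoring of the m/z 613 glucuronide channel, then MRM quantitation of parent depletion against a curve in buffer with 0.25 mg/mL BSA. Parent expressed relative to time 0.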

mice = test: Single dose IV toxicity study in mice; assay type: in vivo, mouse; conditions: single IV dose 4 mg/kg
Procedure, shortened: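 Male and female heterozygous Foxn1nu/Foxn1+ mice, 5 per group, fasted overnight. Single 4 mg/kg IV tail-vein dose from a 0.4 mg/mL solution in 10% Solutol HS15 in sterile water (0.01 ml/g), alongside vehicle-treated mice. Body weights and clinical signs followed over 14 days, then necropsy for gross pathology. The dose tested was capped by maximum solubility.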

[2] = Plasma protein binding by rapid equilibrium dialysis; assay type: in vitro ADME, mouse; conditions: for fraction unbound at 4 h, 1000 ng/mL: mouse, plasma, pH 7.2, plasma protein binding
Procedure, shortened: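 Rapid equilibrium dialysis with control mouse plasma spiked to 1,000 ng/mL from a DMSO stock (organic <0.1%). Four 200 µL replicates were dialysed against PBS (pH 7.2), shaken at 37 °C for 4 h. Both compartments were quantified by LC-MS/MS against a curve in 1:1 PBS:plasma, with samples diluted to match the matrix. Assay LLQ was 1 ng/mL.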

[3] = Single dose pharmacokinetics in mice; assay type: in vivo, mouse
Procedure, shortened: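 Fasted female heterozygous Foxn1nu/Foxn1+ mice, 3 per time point (5–1440 min), received a single dose by one of three routes: 4.0 mg/kg in 10% Solutol HS IV via tail vein; the same formulation by oral gavage; or 30 mg/kg PO in 1% CMC suspension. Vehicle controls were taken at 5 and 1440 min. Sampling: cardiac-puncture EDTA plasma, tissues including brain, and metabolic-cage urine. Analysis by LC-MS/MS with a deuterated internal standard. Group means underwent non-compartmental analysis; […].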

[4] = Stability of UPCDC-10205 in mouse plasma; assay type: in vitro ADME
Procedure, shortened: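 Assay evaluation in control mouse plasma used QCs at 2.5, 30 and 800 ng/mL. 100 µL samples were spiked with deuterated internal standard, precipitated with acetonitrile, and supernatants dried at 37 °C under nitrogen before positive-ion MRM LC-MS/MS. Recovery and ion suppression were assessed at the 30 ng/mL QC. Also tested: bench stability during sample preparation for 4 h at room temperature, and three −80 °C freeze/thaw cycles.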

[5] = Mouse liver microsome incubation; assay type: in vitro ADME
Procedure, shortened: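 Microsomes from livers of female heterozygous Foxn1nu/Foxn1+ mice, with protein measured against a BSA standard. Incubations contained 0.5 mg/mL microsomal protein, 1,000 ng/mL drug, […], 0.1 M phosphate (pH 7.4) and <0.1% acetonitrile. Stopped with acetonitrile at 0, 15, 30, 45, 60 and 90 min, in triplicate. A positive control was run at 0 and 90 min. LC-MS used an analogue internal standard and calibrators in buffer with 0.5 mg/mL BSA. Results given as % of 0 min.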

[6] = mouse plasma spiked at 1,000 ng/mL, RED, 37 °C, 4 hours, calculated using the LLQ value (1 ng/mL)
[7] = female, heterozygous Foxn1nu/Foxn1+, mouse, brain, iv, 4 mg/kg
[8] = female, heterozygous Foxn1nu/Foxn1+, mouse, brain, po, 4 mg/kg
[9] = female, heterozygous Foxn1nu/Foxn1+, mouse, brain, po, 30 mg/kg
[10] = female, heterozygous Foxn1nu/Foxn1+, mouse, kidney, iv, 4 mg/kg
[11] = female, heterozygous Foxn1nu/Foxn1+, mouse, kidney, po, 4 mg/kg
[12] = female, heterozygous Foxn1nu/Foxn1+, mouse, kidney, po, 30 mg/kg
[13] = female, heterozygous Foxn1nu/Foxn1+, mouse, liver, iv, 4 mg/kg
[14] = female, heterozygous Foxn1nu/Foxn1+, mouse, liver, po, 4 mg/kg
[15] = female, heterozygous Foxn1nu/Foxn1+, mouse, liver, po, 30 mg/kg
[16] = female, heterozygous Foxn1nu/Foxn1+, mouse, lung, iv, 4 mg/kg
[17] = female, heterozygous Foxn1nu/Foxn1+, mouse, lung, po, 4 mg/kg
[18] = female, heterozygous Foxn1nu/Foxn1+, mouse, lung, po, 30 mg/kg
[19] = female, heterozygous Foxn1nu/Foxn1+, mouse, muscle, iv, 4 mg/kg
[20] = female, heterozygous Foxn1nu/Foxn1+, mouse, muscle, po, 30 mg/kg
[21] = female, heterozygous Foxn1nu/Foxn1+, mouse, plasma, iv, 4 mg/kg
[22] = female, heterozygous Foxn1nu/Foxn1+, mouse, plasma, po, 4 mg/kg
[23] = female, heterozygous Foxn1nu/Foxn1+, mouse, plasma, po, 30 mg/kg
[24] = female, heterozygous Foxn1nu/Foxn1+, mouse, red blood cells (RBC), iv, 4 mg/kg
[25] = female, heterozygous Foxn1nu/Foxn1+, mouse, red blood cells, po, 4 mg/kg
[26] = female, heterozygous Foxn1nu/Foxn1+, mouse, skeletal muscle, po, 4 mg/kg

## COc1ccc(C2=Nn3c(nnc3-c3cc(-c4ccc(Cl)cc4)n[nH]3)SC2C)cc1 (centres unmarked) [UPCDC-10205, 3-(3-(4-chlorophenyl)-1H-pyrazole-5-yl)-6-(4-methoxyphenyl)-7-methyl-7H-[1,2,4]triazolo[3,4-b][1,3,4]thiadiazine]
[1]
  UPCDC-10205 remaining relative to time 0 after 60 min: 67%
mice; male and female mice, 14 day observation, 4 mg/kg
  clinical appearance after single dose: not toxic
mice; necropsy after 14 day observation
  gross pathology upon necropsy after single dose: no gross pathology was detected
mice; within first 24 h after injection
  body weight after single dose: no apparent weight loss
[2]; average of 4 replicates, 37 °C, 4 hours
  concentration in the plasma portion of the RED device: 1,091 ng/mL
[2]; below the 1 ng/mL assay LLQ
  concentration in the saline buffer portion of the RED device: 0.2 ng/mL
[2]; [6]
  plasma protein binding: > 99.9%
  fraction unbound at 4 h, 1000 ng/mL: < 0.0009
[2]; mouse plasma spiked at 1,000 ng/mL, RED, 37 °C, 4 hours, calculated using 0.2 ng/mL
  fraction unbound at 4 h, 1000 ng/mL: ~0.0002
[3]; [7]
  AUC(0-t): 1730 ng·h/mL
  Tmax: 15 min
[3]; female, heterozygous Foxn1nu/Foxn1+, mouse, brain, iv, 4 mg/kg, mice, IV 4 mg/kg in 10% Solutol HS, brain
  Cmax: 1640 ng/mL
[3]; [8]
  AUC(0-t): 30 ng·h/mL
  Tmax: 60 min
[3]; female, heterozygous Foxn1nu/Foxn1+, mouse, brain, po, 4 mg/kg, mice, PO 4 mg/kg in 10% Solutol HS, brain
  Cmax: 15.4 ng/mL
[3]; [9]
  AUC(0-t): 33.4 ng·h/mL
  Tmax: 5 min
[3]; female, heterozygous Foxn1nu/Foxn1+, mouse, brain, po, 30 mg/kg, mice, PO 30 mg/kg suspension in 1% CMC, brain
  Cmax: 49 ng/mL
[3]; [10]
  AUC(0-t): 3240 ng·h/mL
  Tmax: 5 min
[3]; female, heterozygous Foxn1nu/Foxn1+, mouse, kidney, iv, 4 mg/kg, mice, IV 4 mg/kg in 10% Solutol HS, kidney
  Cmax: 4620 ng/mL
[3]; [11]
  AUC(0-t): 428 ng·h/mL
  Tmax: 30 min
[3]; female, heterozygous Foxn1nu/Foxn1+, mouse, kidney, po, 4 mg/kg, mice, PO 4 mg/kg in 10% Solutol HS, kidney
  Cmax: 308 ng/mL
[3]; [12]
  AUC(0-t): 272 ng·h/mL
  Tmax: 5 min
[3]; female, heterozygous Foxn1nu/Foxn1+, mouse, kidney, po, 30 mg/kg, mice, PO 30 mg/kg suspension in 1% CMC, kidney
  Cmax: 404 ng/mL
[3]; [13]
  AUC(0-t): 1470 ng·h/mL
  Tmax: 30 min
[3]; female, heterozygous Foxn1nu/Foxn1+, mouse, liver, iv, 4 mg/kg, mice, IV 4 mg/kg in 10% Solutol HS, liver
  Cmax: 2780 ng/mL
[3]; [14]
  AUC(0-t): 300 ng·h/mL
  Tmax: 5 min
[3]; female, heterozygous Foxn1nu/Foxn1+, mouse, liver, po, 4 mg/kg, mice, PO 4 mg/kg in 10% Solutol HS, liver
  Cmax: 220 ng/mL
[3]; [15]
  AUC(0-t): 542 ng·h/mL
  Tmax: 5 min
[3]; female, heterozygous Foxn1nu/Foxn1+, mouse, liver, po, 30 mg/kg, mice, PO 30 mg/kg suspension in 1% CMC, liver
  Cmax: 564 ng/mL
[3]; [16]
  AUC(0-t): 2680 ng·h/mL
  Tmax: 5 min
[3]; female, heterozygous Foxn1nu/Foxn1+, mouse, lung, iv, 4 mg/kg, mice, IV 4 mg/kg in 10% Solutol HS, lung
  Cmax: 4490 ng/mL
[3]; [17]
  AUC(0-t): 630 ng·h/mL
  Tmax: 4.98 min
[3]; female, heterozygous Foxn1nu/Foxn1+, mouse, lung, po, 4 mg/kg, mice, PO 4 mg/kg in 10% Solutol HS, lung
  Cmax: 414 ng/mL
[3]; [18]
  AUC(0-t): 186 ng·h/mL
  Tmax: 5 min
[3]; female, heterozygous Foxn1nu/Foxn1+, mouse, lung, po, 30 mg/kg, mice, PO 30 mg/kg suspension in 1% CMC, lung
  Cmax: 331 ng/mL
[3]; [19]
  AUC(0-t): 1630 ng·h/mL
  Tmax: 15 min
[3]; female, heterozygous Foxn1nu/Foxn1+, mouse, muscle, iv, 4 mg/kg, mice, IV 4 mg/kg in 10% Solutol HS, muscle
  Cmax: 1900 ng/mL
[3]; female, heterozygous Foxn1nu/Foxn1+, mouse, muscle, po, 4 mg/kg, mice, PO 4 mg/kg in 10% Solutol HS, muscle
  Cmax: 51.2 ng/mL
[3]; [20]
  AUC(0-t): 140 ng·h/mL
  Tmax: 5 min
[3]; female, heterozygous Foxn1nu/Foxn1+, mouse, muscle, po, 30 mg/kg, mice, PO 30 mg/kg suspension in 1% CMC, muscle
  Cmax: 189 ng/mL
[3]; [21]
  AUC(0-inf): 1020 ng·h/mL
  AUC(0-t): 1020 ng·h/mL
  Tmax: 5 min
  half-life: 36 min
[3]; female, heterozygous Foxn1nu/Foxn1+, mouse, plasma, iv, 4 mg/kg, mice, IV 4 mg/kg in 10% Solutol HS, plasma
  Cmax: 1710 ng/mL
[3]; female, heterozygous Foxn1nu/Foxn1+, mouse, plasma, iv, 4 mg/kg, Vd, mice, IV 4 mg/kg, plasma
  Vd: 3.4 L/kg
[3]; female, heterozygous Foxn1nu/Foxn1+, mouse, plasma, iv, 4 mg/kg, Vss, mice, IV 4 mg/kg, plasma
  Vd: 2 L/kg
[3]; female, heterozygous Foxn1nu/Foxn1+, mouse, plasma, iv, 4 mg/kg, clearance, mice, IV 4 mg/kg, plasma
  clearance: 65.2 mL/min/kg
[3]; female, heterozygous Foxn1nu/Foxn1+, mouse, plasma, oral, 30 mg/kg
  bioavailability: 0.3%
[3]; [22]
  AUC(0-t): 52.1 ng·h/mL
  Tmax: 30 min
  half-life: 48 min
[3]; female, heterozygous Foxn1nu/Foxn1+, mouse, plasma, po, 4 mg/kg, mice, PO 4 mg/kg in 10% Solutol HS, plasma
  Cmax: 35 ng/mL
[3]; [23]
  AUC(0-t): 25.7 ng·h/mL
  Tmax: 60 min
  half-life: 204 min
[3]; female, heterozygous Foxn1nu/Foxn1+, mouse, plasma, po, 30 mg/kg, mice, PO 30 mg/kg suspension in 1% CMC, plasma
  Cmax: 6.7 ng/mL
[3]; [24]
  AUC(0-t): 556 ng·h/mL
  Tmax: 5 min
[3]; female, heterozygous Foxn1nu/Foxn1+, mouse, red blood cells (RBC), iv, 4 mg/kg, mice, IV 4 mg/kg in 10% Solutol HS, RBC
  Cmax: 980 ng/mL
[3]; female, heterozygous Foxn1nu/Foxn1+, mouse, red blood cells (RBC), po, 4 mg/kg, mice, PO 4 mg/kg in 10% Solutol HS, RBC
  Cmax: 16 ng/mL
[3]; [25]
  AUC(0-t): 23.5 ng·h/mL
  Tmax: 30 min
[3]; [26]
  AUC(0-t): 91.4 ng·h/mL
  Tmax: 60 min
[3]; mice, IV 4 mg/kg, 0-6 h collection
  level in pooled urine as % of the total amount administered: 0.0011%
[3]; mice, IV 4 mg/kg, 6-24 h collection
  level in pooled urine as % of the total amount administered: 0.0010%
[3]; mice, IV 4 mg/kg, plasma, 4 mg/kg
  clearance: 65 mL/min/kg
[3]; mice, IV 4 mg/kg, 4 mg/kg
  peak plasma concentration after IV dosing: 1.7 µg/mL and 4.0 µM
[3]; mice, IV 4 mg/kg, LLQ 1 ng/mL
  plasma level by the 6 h time point: below the lower limit of quantitation
[3]; mice, PO 4 mg/kg in 10% Solutol HS vs IV 4 mg/kg, plasma, 4 mg/kg
  %F (oral bioavailability, using AUC0-t): 5.1%
[3]; mice, PO 4 mg/kg, 0-6 h
  level in pooled urine as % of the total dose: 0.0077%
[3]; mice, PO 4 mg/kg, 6-24 h
  urine concentration: below the LLQ
[3]; mice, PO 4 mg/kg, plasma
  time of Cmax after administration: 0.5 h
[3]; mice, PO 4 mg/kg, LLQ 1 ng/mL
  plasma concentrations after the 2 h time point: below the LLQ
[3]; mice, PO 30 mg/kg in 1% CMC suspension, plasma
  time of Cmax after administration: 1.0 h
[3]; mice, PO 30 mg/kg in 1% CMC, all urine samples
  urine concentration: below the LLQ
[3]; mice, renal excretion
  amount excreted in urine: < 0.1 % of dose
[3]; mice, tissue levels compared with plasma
  tissue distribution: extensive tissue distribution
[4]; QCM (30 ng/mL), 4 h at room temperature
  stability in plasma during sample preparation: 100.8%
[4]; mouse
  recovery at 30 ng/mL: 112%
[5]; mouse liver microsome incubation
  metabolic stability among the four analogues: metabolically most stable
[5]; mouse liver microsomes, NADPH, 90 min
  substrate depletion in the initial incubation: 20%
